Assay results as given in ChEMBL document CHEMBL1136923, “Highly potent, orally available anti-inflammatory broad-spectrum chemokine inhibitors” (J Med Chem, 2009).
Each block holds one compound with its values, some of them ahead of it.

Experiments:
[1] = target: C-C chemokine receptor type 2 (Homo sapiens) (UniProt P41597); assay: Antagonist activity at CCR2 in human THP1 cells assessed as inhibition of CCL2-induced chemotaxis after 2 hrs by microtiter format trans-well migration assay; assay type: functional, cell-based; conditions: THP-1
Chain of C-C chemokine receptor type 2 (Homo sapiens) (P41597 whole entry, looked up): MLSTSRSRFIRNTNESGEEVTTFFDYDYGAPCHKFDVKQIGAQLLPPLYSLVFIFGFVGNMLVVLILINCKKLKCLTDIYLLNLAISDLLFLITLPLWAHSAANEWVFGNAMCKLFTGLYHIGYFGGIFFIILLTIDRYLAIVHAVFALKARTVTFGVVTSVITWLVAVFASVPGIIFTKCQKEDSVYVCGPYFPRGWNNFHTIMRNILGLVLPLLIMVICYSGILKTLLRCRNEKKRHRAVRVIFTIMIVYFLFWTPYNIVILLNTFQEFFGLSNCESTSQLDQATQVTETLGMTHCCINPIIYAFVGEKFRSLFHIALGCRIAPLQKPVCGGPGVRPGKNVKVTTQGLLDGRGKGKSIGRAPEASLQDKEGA
Summary of the method: (§1)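 Microtiter trans-well migration assay in Gey's balanced salt solution with 1 mg/mL endotoxin-free BSA, no fetal calf serum. Migration ran 2 h at 37 °C. Compounds dissolved in DMSO and added to both top and bottom compartments, final DMSO 1%.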

[2] = target: C-C chemokine receptor type 2 (Homo sapiens) (UniProt P41597); assay: Antagonist activity at CCR2 in human THP1 cells assessed as inhibition of CCL2-induced chemotaxis at 1000 nM after 2 hrs by microtiter format trans-well migration assay; assay type: functional, cell-based; conditions: THP-1; summary of the method: as §1
[3] = target: C-C chemokine receptor type 2 (Homo sapiens) (UniProt P41597); assay: Antagonist activity at CCR2 in human THP1 cells assessed as inhibition of CCL2-induced chemotaxis at 100 nM after 2 hrs by microtiter format trans-well migration assay; assay type: functional, cell-based; conditions: THP-1; summary of the method: as §1
[4] = target: C-C chemokine receptor type 2 (Homo sapiens) (UniProt P41597); assay: Antagonist activity at CCR2 in human THP1 cells assessed as inhibition of CCL2-induced chemotaxis at 10 nM after 2 hrs by microtiter format trans-well migration assay; assay type: functional, cell-based; conditions: THP-1; summary of the method: as §1
[5] = target: C-C chemokine receptor type 2 (Homo sapiens) (UniProt P41597); assay: Antagonist activity at CCR2 in human THP1 cells assessed as inhibition of CCL2-induced chemotaxis at 1 nM after 2 hrs by microtiter format trans-well migration assay; assay type: functional, cell-based; conditions: THP-1; summary of the method: as §1
[6] = target: C-C chemokine receptor type 2 (Homo sapiens) (UniProt P41597); assay: Antagonist activity at CCR2 in human THP1 cells assessed as inhibition of CCL2-induced chemotaxis at 0.1 nM after 2 hrs by microtiter format trans-well migration assay; assay type: functional, cell-based; conditions: THP-1; summary of the method: as §1
[7] = target: C-C chemokine receptor type 2 (Homo sapiens) (UniProt P41597); assay: Antagonist activity at CCR2 in human THP1 cells assessed as inhibition of CCL2-induced chemotaxis at 0.01 nM after 2 hrs by microtiter format trans-well migration assay; assay type: functional, cell-based; conditions: THP-1; summary of the method: as §1
Mus musculus [8] = assay: Antiinflammatory activity in sc dosed mouse assessed as inhibition of LPS-induced TNFalpha upregulation measured 2 hrs after LPS challenge; assay type: functional
Mus musculus [9] = assay: Antiinflammatory activity in sc dosed mouse assessed as inhibition of LPS-induced TNFalpha upregulation measured 2 hrs after LPS challenge relative to control; assay type: functional
Summary of the method: (§2)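 Murine sublethal LPS endotoxemia screen. LPS is injected intraperitoneally and serum TNF-α is measured 2 h later as the end point. Compound is given subcutaneously or orally in a vehicle of 0.6% DMSO plus 1% carboxymethylcellulose (final concentrations) in sterile water. Values are % relative to control.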

Mus musculus [10] = assay: Antiinflammatory activity in mouse assessed as inhibition of LPS-induced TNFalpha upregulation at 830 pg, sc measured 2 hrs after LPS challenge; assay type: functional; summary of the method: as §2
Mus musculus [11] = assay: Antiinflammatory activity in po dosed mouse assessed as inhibition of LPS-induced TNFalpha upregulation measured 2 hrs after LPS challenge; assay type: functional
Mus musculus [12] = assay: Antiinflammatory activity in po dosed mouse assessed as inhibition of LPS-induced TNFalpha upregulation measured 2 hrs after LPS challenge relative to control; assay type: functional; summary of the method: as §2
Mus musculus [13] = assay: Antiinflammatory activity in mouse assessed as inhibition of LPS-induced TNFalpha upregulation at 0.0216 ug, sc measured 2 hrs after LPS challenge; assay type: functional
Summary of the method: (§3)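 Murine sublethal endotoxemia: LPS given intraperitoneally, with serum TNF-α measured 2 h after the LPS injection as the end point. Compound was given subcutaneously or orally. Vehicle was 0.6% DMSO and 1% carboxymethylcellulose (final concentrations) in sterile water. Effect is reported as % relative to control.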

Mus musculus [14] = assay: Antiinflammatory activity in mouse assessed as inhibition of LPS-induced TNFalpha upregulation at 0.000216 mg, sc measured 2 hrs after LPS challenge; assay type: functional
Summary of the method: (§4)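 Murine sublethal endotoxemia: LPS given intraperitoneally, serum TNF-α measured 2 h after LPS injection. Compound vehicle 0.6% DMSO plus 1% carboxymethylcellulose (final concentrations) in sterile water.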

Mus musculus [15] = assay: Antiinflammatory activity in mouse assessed as inhibition of LPS-induced TNFalpha upregulation at 0.00216 mg, sc measured 2 hrs after LPS challenge; assay type: functional; summary of the method: as §3
Mus musculus [16] = assay: Antiinflammatory activity in mouse assessed as inhibition of LPS-induced TNFalpha upregulation at 0.0216 mg, sc measured 2 hrs after LPS challenge; assay type: functional; summary of the method: as §3
Mus musculus [17] = assay: Antiinflammatory activity in mouse assessed as inhibition of LPS-induced TNFalpha upregulation at 0.216 mg, sc measured 2 hrs after LPS challenge; assay type: functional; summary of the method: as §3
Mus musculus [18] = assay: Antiinflammatory activity in mouse assessed as inhibition of LPS-induced TNFalpha upregulation at 624 pg, po measured 2 hrs after LPS challenge; assay type: functional; summary of the method: as §2
Mus musculus [19] = assay: Antiinflammatory activity in mouse assessed as inhibition of LPS-induced TNFalpha upregulation at 0.00312 ug, po measured 2 hrs after LPS challenge; assay type: functional; summary of the method: as §3
Mus musculus [20] = assay: Antiinflammatory activity in mouse assessed as inhibition of LPS-induced TNFalpha upregulation at 0.0216 ug, po measured 2 hrs after LPS challenge; assay type: functional; summary of the method: as §3
Mus musculus [21] = assay: Antiinflammatory activity in mouse assessed as inhibition of LPS-induced TNFalpha upregulation at 0.078 ug, po measured 2 hrs after LPS challenge; assay type: functional; summary of the method: as §3
Mus musculus [22] = assay: Antiinflammatory activity in mouse assessed as inhibition of LPS-induced TNFalpha upregulation at 0.000216 mg, po measured 2 hrs after LPS challenge; assay type: functional; summary of the method: as §4
Mus musculus [23] = assay: Antiinflammatory activity in mouse assessed as inhibition of LPS-induced TNFalpha upregulation at 0.000864 mg, po measured 2 hrs after LPS challenge; assay type: functional; summary of the method: as §3
Mus musculus [24] = assay: Antiinflammatory activity in mouse assessed as inhibition of LPS-induced TNFalpha upregulation at 0.0065 mg, po measured 2 hrs after LPS challenge; assay type: functional; summary of the method: as §3
Mus musculus [25] = assay: Antiinflammatory activity in mouse assessed as inhibition of LPS-induced TNFalpha upregulation at 0.0216 mg, po measured 2 hrs after LPS challenge; assay type: functional; summary of the method: as §3
Mus musculus [26] = assay: Antiinflammatory activity in mouse assessed as inhibition of LPS-induced TNFalpha upregulation at 0.065 mg, po measured 2 hrs after LPS challenge; assay type: functional; summary of the method: as §3
Mus musculus [27] = assay: Antiinflammatory activity in mouse assessed as inhibition of LPS-induced TNFalpha upregulation at 0.216 mg, po measured 2 hrs after LPS challenge; assay type: functional; summary of the method: as §3
[28] = Half life in Sprague-Dawley rat at 1 mg/kg, iv administered as single dose; assay type: ADME, organism-based; design: dose 1 mg/kg, route intravenous; conditions: in vivo
Summary of the method: (§5)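 Male Sprague-Dawley rats, three per compound, receive a single intravenous dose in 5% DMSO in 0.9% saline. Food and water are given ad libitum. Plasma is taken at 5, 15, 30, 60, 120, 180, 240 and 480 min. Drug is measured by LC/MS/MS after extraction with 0.1% formic acid in acetonitrile. The curve is back-extrapolated to time zero assuming an initial volume of 0.26 L/kg.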

[29] = Volume of distribution at steady state in Sprague-Dawley rat at 1 mg/kg, iv administered as single dose; assay type: ADME, organism-based; design: dose 1 mg/kg, route intravenous; conditions: in vivo, read-out: Vdss; summary of the method: as §5
Rattus norvegicus [30] = assay: AUC (0 to t) in Sprague-Dawley rat at 1 mg/kg, iv administered as single dose; assay type: ADME, organism-based, Plasma; design: dose 1 mg/kg, route intravenous; conditions: in vivo
Summary of the method: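 Male Sprague-Dawley rats, three per compound per route, single dose. IV vehicle 5% DMSO in 0.9% saline; oral gavage vehicle 1% carboxymethylcellulose in 0.9% saline; fed ad libitum. Plasma taken 5–480 min post-dose, extracted with 0.1% formic acid in acetonitrile, quantified by LC/MS/MS (positive mode). AUC(0–t) by linear/log trapezoidal rule; IV curve back-extrapolated assuming initial volume 0.26 L/kg.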

[31] = Fractional bioavailability in Sprague-Dawley rat at 3 mg/kg, po administered as single dose; assay type: ADME, organism-based; conditions: in vivo
Summary of the method: (§6)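 Male Sprague-Dawley rats, three per compound, receive a single oral dose by gavage in 1% carboxymethylcellulose in 0.9% saline, with food and water ad libitum. Plasma is sampled from 5 to 480 min and drug is quantified by positive-mode LC/MS/MS after acetonitrile/formic acid extraction. The lower limit of quantitation is about 2 ng/mL. Exposure is AUC(0→t) by the linear/log trapezoidal rule, and F is oral fractional bioavailability.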

Rattus norvegicus [32] = assay: Plasma concentration in Sprague-Dawley rat at 3 mg/kg, po administered as single dose; assay type: ADME, organism-based; design: dose 3 mg/kg, route oral; conditions: in vivo; summary of the method: as §6

SMILES: CCCCCCCCCC(C)(C)CC(=O)N[C@H]1CCCCNC1=O
ED50 [1]: 4 nM

SMILES: CCCCCC12CCC(C(=O)N[C@H]3CCCCNC3=O)(CC1)CC2
ED50 [1]: 7 nM

More lines, main results first:

ED50 [1]: 0.44 nM
inhibition [2]: 100%
inhibition [3]: 101%
inhibition [4]: 98%
inhibition [5]: 46%
inhibition [6]: 14%
inhibition [7]: 26%
SMILES: O=C1NCCCC[C@H]1NC(=O)C12CC3CC(CC(C3)C1)C2

ED50 [1]: 0.09 nM
inhibition [2]: 100%
inhibition [3]: 98%
inhibition [4]: 100%
inhibition [5]: 99%
inhibition [6]: 11%
half-life [28]: 16 min
Vd [29]: 0.8 L/kg
AUC (Rattus norvegicus [30]): 477 ng·min/mL
bioavailability [31]: < 1%
Cp (Rattus norvegicus [32]): < 2 ng/mL
SMILES: O=C1NCCCC[C@@H]1NC(=O)C12CC3CC(CC(C3)C1)C2
ED50 (Mus musculus [8]): 2 µg/kg
inhibition (INH) (Mus musculus [9]): 90%
inhibition (INH) (Mus musculus [10]): -12%
ED50 (Mus musculus [11]): 0.5 µg/kg
inhibition (INH) (Mus musculus [12]): 90%
inhibition (INH) (Mus musculus [13]): 29%
inhibition (INH) (Mus musculus [14]): 56%
inhibition (INH) (Mus musculus [15]): 71%
inhibition (INH) (Mus musculus [16]): 89%
inhibition (INH) (Mus musculus [17]): 89%
inhibition (INH) (Mus musculus [18]): 8%
inhibition (INH) (Mus musculus [19]): 30%
inhibition (INH) (Mus musculus [20]): 60%
inhibition (INH) (Mus musculus [21]): 59%
inhibition (INH) (Mus musculus [22]): 76%
inhibition (INH) (Mus musculus [23]): 78%
inhibition (INH) (Mus musculus [24]): 71%
inhibition (INH) (Mus musculus [25]): 75%
inhibition (INH) (Mus musculus [26]): 83%
inhibition (INH) (Mus musculus [27]): 91%

ED50 [1]: 0.5 nM
SMILES: O=C(N[C@H]1CCCCNC1=O)C1CCCCC1
